Compound activity (PubChem BioAssay)
Dyrk1A ADPGlo = Dyrk1A (rat) kinase inhibition; ADP-Glo luminescence, NFATc1 peptide; inhibition, % at 12.5 µM; 310,000 compounds, 0.43% hits; AID 504441; in the data active means inhibition above about 50%;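 further: plate controls were vehicle with enzyme for no effect and no enzyme for full effect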
CAL PDZ FP-1 = CAL PDZ (human) peptide binding inhibition; Q9HD26; purified CAL PDZ, TMR-peptide fluorescence polarization, 1 h; inhibition, % at 24.9 µM; 300,000 compounds, 0.92% hits; AID 602252;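 active means mean inhibition of at least 30% with at least half of replicates also reaching 30%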;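 further: 0% = DMSO neutral control and 100% = excess unlabeled competitor peptide PRC23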
CAL PDZ FP-2 = human CAL PDZ-peptide interaction inhibition; Q9HD26; purified CAL PDZ, TMR-peptide fluorescence polarization, 1 h; inhibition, % at 20 µM; 330,000 compounds, 0.02% hits; AID 504414;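 active means highest replicate inhibition of at least 40%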;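 further: plate controls were DMSO neutral control wells for no effect and unlabeled competitor peptide control wells for full effect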
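material = purified tagged CAL PDZ domain construct (CerCALP) | buffer or medium = sodium phosphate/NaCl buffer pH 7.4 with TCEP, IgG, Thesit | reagent = TMR-labelled reporter peptide T*-PRC34 bound in PDZ groove | incubation = 1 h room-temperature incubation prior to read | measured by = fluorescence polarization (mP) | evaluation = percent inhibition from loss of millipolarization | control set = unlabelled peptide and DMSO controls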
ALR inh = blocks human ALR sulfhydryl oxidase activity; 290,000 compounds, 3.8% hits; P55789; purified ALR, DTT oxidation, H2O2 HRP-luminol luminescence; inhibition, % (test concentration not listed);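 active means mean replicate inhibition above about 79%, with every replicate also reaching it, limit read from the data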
Target sequence (P55789 whole entry, looked up): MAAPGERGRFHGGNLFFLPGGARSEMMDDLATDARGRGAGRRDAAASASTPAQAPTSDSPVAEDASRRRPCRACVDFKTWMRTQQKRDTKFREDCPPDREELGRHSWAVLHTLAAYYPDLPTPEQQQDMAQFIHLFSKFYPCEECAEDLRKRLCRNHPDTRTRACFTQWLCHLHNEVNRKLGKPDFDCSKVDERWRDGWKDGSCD
Rtt109 HAT inh = inhibitors of Candida albicans Rtt109/Vps75 histone acetyltransferase; inhibition, % at 34.9 µM; Q5AAJ8; purified Rtt109/Vps75, ThioGlo CoA-SH fluorescence, 4 h; 330,000 compounds, 0.16% hits; AID 540336;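 active means inhibition of at least 50% in every replicate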
* marks the source's active call; other numbers are inactive results. An excerpt weighted towards active compounds, which were near 4.3% of everything screened.

What do the screens show for `O=C(COc1ccc2ccccc2c1)Nc1ccccc1C(=O)O`?
Dyrk1A ADPGlo: -12; CAL PDZ FP-1: -3; CAL PDZ FP-2: -4; ALR inh: -3; Rtt109 HAT inh: -1

Results for CN(C)c1ccc(NC(=S)NCC2CCCO2)cc1 (stereo not drawn) ?
Dyrk1A ADPGlo: -3; CAL PDZ FP-1: -6; CAL PDZ FP-2: 0; ALR inh: 99*; Rtt109 HAT inh: 4

What do the screens show for `O=C(Nc1ccc(N2CCCCCC2)cc1)c1ccc[nH]1`?
Dyrk1A ADPGlo: 3; CAL PDZ FP-1: -4; CAL PDZ FP-2: 1; ALR inh: 99*; Rtt109 HAT inh: -6

Results for Cc1ccc(N2CCN(C(=S)Nc3ccccc3)CC2)cc1 ?
Dyrk1A ADPGlo: 0; CAL PDZ FP-1: 86*; CAL PDZ FP-2: 0; ALR inh: 13

What do the screens show for `Cc1ccccc1NC(=O)C1CCN(C(=O)N2CCOc3ccccc32)CC1`?
Dyrk1A ADPGlo: 0; CAL PDZ FP-1: -3; CAL PDZ FP-2: -1; ALR inh: -2; Rtt109 HAT inh: 2

What do the screens show for `CC(=O)c1[nH]c(C)c(C(=O)N2CCCC(Nc3ccc(C(C)C)cc3)C2)c1C` (stereo not drawn)?
Dyrk1A ADPGlo: -6; CAL PDZ FP-1: -1; CAL PDZ FP-2: -2; Rtt109 HAT inh: 6

Results for CC1(C)CC(=O)C2=C(C1)Nc1ccccc1NC2c1cccs1 (stereo not drawn) ?
CAL PDZ FP-1: 1; CAL PDZ FP-2: -2; ALR inh: 99*; Rtt109 HAT inh: -2

Results for CC(=O)C1CCCN(C(=O)c2ccc3oc(CCc4ccccc4)nc3c2)C1 (stereo not drawn) ?
Dyrk1A ADPGlo: 0; CAL PDZ FP-1: 47*; CAL PDZ FP-2: 0; ALR inh: 1; Rtt109 HAT inh: -2

How did Cc1cc(=O)oc2cc(OCCSCCN3CCCC3)ccc12 do in these assays?
ALR inh: 98*

Results for COc1ccc2[nH]c(C)c(CCN3C(=O)C4C5C=CC(C5)C4C3=O)c2c1 (stereo not drawn) ?
Dyrk1A ADPGlo: 17; CAL PDZ FP-2: -1; ALR inh: 96*; Rtt109 HAT inh: -10

Results for Cc1ccc(NC(=S)NNC(=O)CSc2nnc(-c3ccc(Cl)cc3)n2C2CCCCC2)cc1 ?
Dyrk1A ADPGlo: -1; CAL PDZ FP-1: -4; CAL PDZ FP-2: -1; ALR inh: 15; Rtt109 HAT inh: 2

Results for Cc1ccc(CN(C)C(=O)C2CCC(=O)N(C3CCCCCC3)C2)cc1 (stereo not drawn) ?
Dyrk1A ADPGlo: 2; CAL PDZ FP-1: 39*; CAL PDZ FP-2: 0; ALR inh: 2; Rtt109 HAT inh: -3

Results for O=C(c1ccccn1)N1CCCC(N2CCN(c3ccc(F)cc3)CC2)C1 (stereo not drawn) ?
Dyrk1A ADPGlo: 1; CAL PDZ FP-1: -6; CAL PDZ FP-2: -2; ALR inh: 97*; Rtt109 HAT inh: 3

Results for COc1ccc(OC)c(S(=O)(=O)N2CCCC(C(=O)NCc3cccnc3)C2)c1 (stereo not drawn) ?
Dyrk1A ADPGlo: 0; CAL PDZ FP-1: -4; CAL PDZ FP-2: -2; ALR inh: -3; Rtt109 HAT inh: -12

What do the screens show for `CCOc1ccc(NC(=O)CSc2nc(=O)n(CCN3CCOCC3)c3c2CCCC3)cc1`?
Dyrk1A ADPGlo: 3; CAL PDZ FP-1: -4; CAL PDZ FP-2: -2; ALR inh: -4; Rtt109 HAT inh: -6

What do the screens show for `N/C(=N\OCc1ccc([N+](=O)[O-])cc1)c1ccncc1`?
Dyrk1A ADPGlo: -1; CAL PDZ FP-1: -3; ALR inh: -14; Rtt109 HAT inh: -3

How did O=C(CCN1CCOCC1)Nc1cc(C(=O)Nc2ccc(Cl)cc2)ccc1N1CC2CC(C1)c1cccc(=O)n1C2 (stereo not drawn) do in these assays?
Dyrk1A ADPGlo: 4; CAL PDZ FP-1: 62*; CAL PDZ FP-2: -3; ALR inh: -2; Rtt109 HAT inh: 11

What do the screens show for `CC(=O)Oc1ccccc1N(C(C)=O)S(=O)(=O)c1cccc([N+](=O)[O-])c1`?
Dyrk1A ADPGlo: 0; CAL PDZ FP-1: 1; CAL PDZ FP-2: 1; ALR inh: -7; Rtt109 HAT inh: 4

Results for Cn1c(=O)oc2cc(S(=O)(=O)Nc3ccc(O)cc3)ccc21 ?
Dyrk1A ADPGlo: -2; CAL PDZ FP-1: -5; CAL PDZ FP-2: -1; ALR inh: 99*; Rtt109 HAT inh: -5

Results for C=CCNc1nc(C(=O)OCC(=O)c2ccc(Cl)cc2)cs1 ?
Dyrk1A ADPGlo: -6; CAL PDZ FP-1: -1; CAL PDZ FP-2: -3; ALR inh: 98*; Rtt109 HAT inh: 7
